In ChEMBL document CHEMBL1148898, “New ring C-seco limonoids from Brazilian Melia azedarach and their cytotoxic activity” (J Nat Prod, 2004) one finds IC50, mortality and Activity data, which are given here for eleven molecules.

Data set [1] is described as follows: (§1) Cytotoxicity against human HeLaS3 cells after 72 hrs by WST1 assay. In kind it is functional, cell-based. To be noted: HeLa S3, 72 h. The method in brief:
(§2)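 HeLa S3 cells seeded at 500 cells/well in minimum essential medium and cultured overnight. Compounds then added at final concentrations of 0.1, 1, 10 and 100 µM and incubated 72 h. WST-1 (Cell Counting Kit) added per manufacturer's protocol, followed by a further 2 h incubation. Absorbance read at 450 nm.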
(In general: Tetrazolium assays rely on reduction of a dye to a coloured formazan, in cell work by metabolically active cells.)

Data set [2] in a line: Toxicity in brine shrimp at 100 ug/mL. In kind it is organism-based. To be noted: artemia, in vivo; read-out: Activity.
For a further data set, the system named is HeLa S3. The data set is described as §1. In kind it is functional, cell-based. In a few lines: as §2

Activity calls are given as the source filed them. No cut-off for these calls is given here.

The term IC50 denotes the midpoint of a concentration-inhibition curve. `C/C=C(\C)C(=O)O[C@@H]1[C@@H]2OC[C@]3(C)[C@H](OC(C)=O)C[C@H](OC(C)=O)[C@@](C)([C@@H]23)[C@H]2CC(=O)O[C@H]3C[C@@H](c4ccoc4)C(C)=C3[C@]12C` [OHCHNOLIDE B]: inhibition in data set [1] was half-maximal at 40.5 µM (IC50). Also, in data set [2], the mortality at 100 ug/mL was determined as 100%.

On to `C/C=C(\C)C(=O)O[C@H]1C[C@@H](O)[C@@](C)(C=O)[C@@H]2[C@@H](OC(C)=O)[C@H]3O[C@@H]4C[C@@H](c5ccoc5)C(C)=C4[C@@]3(C)[C@@H](CC(=O)OC)[C@@]12C` [OHCHINOLAL], for which, in the data set with HeLa S3, the result was inactive. In data set [2], the mortality at 100 ug/mL is 100%. For the molecule `C/C=C(\C)C(=O)O[C@H]1C[C@@H](OC(C)=O)[C@@]2(C)CO[C@H]3[C@@H](OC(=O)c4ccccc4)[C@@]4(C)C5=C(C)[C@H](c6ccoc6)C[C@@H]5OC(=O)C[C@@H]4[C@]1(C)[C@@H]32` [1-O-DEACETYL-1-O-TIGLOYLOHCHINOLIDE A], in data set [1], the IC50 was determined as 29.7 µM. In addition, the mortality at 100 ug/mL in data set [2] was found to be 100%. As for `O=c1[nH]cc(F)c(=O)[nH]1` [FLUOROURACIL], the IC50 in data set [1] amounted to 5.4 µM. Turning to `CC(=O)O[C@@H]1C[C@H](O)[C@@]2(C)[C@H]3[C@@H](OC[C@]13C)[C@@H](OC(=O)c1ccccc1)[C@@]1(C)C3=C(C)[C@H](c4ccoc4)C[C@@H]3OC(=O)C[C@@H]12` [1-O-DEACETYLOHCHINOLIDE A], the IC50 in data set [1] was determined as 2.4 µM. Besides, the mortality at 100 ug/mL in data set [2] came to 100%. Turning to `C/C=C(\C)C(=O)O[C@@H]1[C@@H]2OC[C@]3(C)[C@H](OC(C)=O)C[C@H](O)[C@@](C)([C@@H]23)[C@H]2CC(=O)O[C@H]3C[C@@H](c4ccoc4)C(C)=C3[C@]12C` [1-O-DEACETYLOHCHINOLIDE B], in data set [1], half-maximal inhibition (IC50) required 0.1 µM. In addition, the mortality at 100 ug/mL in data set [2] amounted to 100%. As for `COC(=O)C[C@@H]1[C@]2(C)C3=C(C)[C@H](c4ccoc4)C[C@H]3O[C@@H]2[C@H](OC(C)=O)[C@H]2[C@](C)(C=O)[C@H](O)C[C@H](OC(=O)/C=C/c3ccccc3)[C@]12C`, in the data set with HeLa S3, the outcome was inactive. In addition, the mortality at 100 ug/mL in data set [2] stood at 100%. On to `COC(=O)C[C@@H]1[C@]2(C)C3=C(C)[C@H](c4ccoc4)C[C@H]3O[C@@H]2[C@H](OC(C)=O)[C@H]2[C@](C)(C=O)[C@H](O)C[C@H](OC(=O)c3ccccc3)[C@]12C`, for which the result in the data set on HeLa S3 was inactive. The mortality at 100 ug/mL in data set [2] worked out at 100%. The corresponding values for `CC(=O)O[C@H]1C[C@@H](OC(C)=O)[C@@]2(C)CO[C@H]3[C@@H](OC(=O)c4ccccc4)[C@@]4(C)C5=C(C)[C@H](c6ccoc6)C[C@@H]5OC(=O)C[C@@H]4[C@]1(C)[C@@H]32` [OHCHNOLIDE A] are “inactive” and 100%. Regarding `C/C=C(\C)C(=O)O[C@@H]1[C@@H]2OC[C@]3(C)[C@H](OC(C)=O)C[C@H](OC(=O)c4ccccc4)[C@@](C)([C@@H]23)[C@H]2CC(=O)O[C@H]3C[C@@H](c4ccoc4)C(C)=C3[C@]12C` [1-O-DEACETYL-1-O-BENZOYLOHCHINOLIDE B], the IC50 in data set [1] worked out at 33 µM. For the same molecule, the mortality at 100 ug/mL in data set [2] worked out at 100%.

As for `C/C=C(\C)C(=O)O[C@@H]1[C@@H]2OC[C@]3(C)[C@H](OC(C)=O)C[C@H](OC(=O)/C(C)=C/C)[C@@](C)([C@@H]23)[C@H]2CC(=O)O[C@H]3C[C@@H](c4ccoc4)C(C)=C3[C@]12C` [1-O-DEACETYL-1-O-TIGLOYLOHCHINOLIDE B], the IC50 in data set [1] is 33.8 µM. In addition, the mortality at 100 ug/mL in data set [2] is 100%.
